Reference: ChEMBL document CHEMBL5058577, “EUbOPEN Chemogenomics Library 2 (Multiplex)” (2022)

Test system: HEK-293T
Assay: Multiplex assay against HEK293T
Type: toxicity, cell-based
Conditions: human
How it was run: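 With compound added, live cells were imaged on a CQ1 microscope at 37°C and 5% CO2; staining with Hoechst33342, BioTracker Green Microtubule Cytoskeleton Dye, MitoTracker Red and Annexin V Alexa Fluor 680 had been done at seeding. The CellPathfinder machine-learning gating scheme split cells into Hoechst high-intensity objects or normal cells, normal cells into healthy, pyknosed or fragmented nuclei, and pyknosed cells into mitotic or apoptotic. The tubulin, mitochondrial-mass and membrane-permeability phenotypes are per cents of healthy-nucleus cells.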

[1] = 12 h, 1 µM, compound concentration 1 uM, replicate 1
[2] = 12 h, 1 µM, compound concentration 1 uM, replicate 2
[3] = 12 h, 10 µM, compound concentration 10 uM, replicate 1
[4] = 12 h, 10 µM, compound concentration 10 uM, replicate 2
[5] = 24 h, 1 µM, compound concentration 1 uM, replicate 1
[6] = 24 h, 1 µM, compound concentration 1 uM, replicate 2
[7] = 24 h, 10 µM, compound concentration 10 uM, replicate 1
[8] = 24 h, 10 µM, compound concentration 10 uM, replicate 2
[9] = 48 h, 1 µM, compound concentration 1 uM, replicate 1
[10] = 48 h, 1 µM, compound concentration 1 uM, replicate 2
[11] = 48 h, 10 µM, compound concentration 10 uM, replicate 1
[12] = 48 h, 10 µM, compound concentration 10 uM, replicate 2

## Cc1cc(NC(=O)NCCN2CCC(O)(Cc3ccccc3)CC2)c2ccccc2n1 [PALOSURAN]
[1]
  Population Apoptotic (%): 36%
  Population Fragmented Nuclei (%): 7%
  Population Healthy Nuclei (%): 77%
  Population Hoechst High Intensity Objects (%): 6%
  Population Membrane Permeable-Phenotype (%): 0%
  Population Mitochondria Different-Phenotype (%): 42%
  Population Mitotic Cells (%): 63%
  Population Normal (%): 93%
  Population Pyknosed Nuclei (%): 14%
  Population Tubulin-Different-Phenotype (%): 25%
  Total Cell Count: 373
[2]
  Population Apoptotic (%): 48%
  Population Fragmented Nuclei (%): 9%
  Population Healthy Nuclei (%): 81%
  Population Hoechst High Intensity Objects (%): 9%
  Population Mitochondria Different-Phenotype (%): 57%
  Population Mitotic Cells (%): 52%
  Population Normal (%): 90%
  Population Pyknosed Nuclei (%): 8%
  Population Tubulin-Different-Phenotype (%): 26%
  Total Cell Count: 326
[3]
  Population Apoptotic (%): 38%
  Population Fragmented Nuclei (%): 5%
  Population Healthy Nuclei (%): 81%
  Population Hoechst High Intensity Objects (%): 8%
  Population Membrane Permeable-Phenotype (%): 0%
  Population Mitochondria Different-Phenotype (%): 53%
  Population Mitotic Cells (%): 61%
  Population Normal (%): 91%
  Population Pyknosed Nuclei (%): 12%
  Population Tubulin-Different-Phenotype (%): 41%
  Total Cell Count: 461
[4]
  Population Apoptotic (%): 61%
  Population Healthy Nuclei (%): 75%
  Population Mitochondria Different-Phenotype (%): 76%
  Population Mitotic Cells (%): 38%
  Population Pyknosed Nuclei (%): 18%
  Population Tubulin-Different-Phenotype (%): 42%
  Total Cell Count: 346
[5]
  Population Apoptotic (%): 17%
  Population Fragmented Nuclei (%): 9%
  Population Healthy Nuclei (%): 78%
  Population Hoechst High Intensity Objects (%): 6%
  Population Membrane Permeable-Phenotype (%): 0%
  Population Mitochondria Different-Phenotype (%): 24%
  Population Mitotic Cells (%): 82%
  Population Normal (%): 93%
  Population Pyknosed Nuclei (%): 11%
  Population Tubulin-Different-Phenotype (%): 19%
  Total Cell Count: 511
[6]
  Population Apoptotic (%): 46%
  Population Fragmented Nuclei (%): 10%
  Population Healthy Nuclei (%): 76%
  Population Hoechst High Intensity Objects (%): 4%
  Population Mitochondria Different-Phenotype (%): 45%
  Population Mitotic Cells (%): 53%
  Population Normal (%): 95%
  Population Pyknosed Nuclei (%): 13%
  Population Tubulin-Different-Phenotype (%): 14%
  Total Cell Count: 343
[7]
  Population Apoptotic (%): 35%
  Population Fragmented Nuclei (%): 8%
  Population Healthy Nuclei (%): 79%
  Population Hoechst High Intensity Objects (%): 4%
  Population Membrane Permeable-Phenotype (%): 0%
  Population Mitochondria Different-Phenotype (%): 43%
  Population Mitotic Cells (%): 64%
  Population Normal (%): 95%
  Population Pyknosed Nuclei (%): 11%
  Population Tubulin-Different-Phenotype (%): 32%
  Total Cell Count: 598
[8]
  Population Apoptotic (%): 51%
  Population Fragmented Nuclei (%): 7%
  Population Healthy Nuclei (%): 83%
  Population Hoechst High Intensity Objects (%): 6%
  Population Mitochondria Different-Phenotype (%): 64%
  Population Mitotic Cells (%): 48%
  Population Normal (%): 93%
  Population Pyknosed Nuclei (%): 9%
  Population Tubulin-Different-Phenotype (%): 26%
  Total Cell Count: 396
[9]
  Population Apoptotic (%): 19%
  Population Fragmented Nuclei (%): 15%
  Population Healthy Nuclei (%): 79%
  Population Hoechst High Intensity Objects (%): 3%
  Population Membrane Permeable-Phenotype (%): 1%
  Population Mitochondria Different-Phenotype (%): 16%
  Population Mitotic Cells (%): 80%
  Population Normal (%): 96%
  Population Pyknosed Nuclei (%): 5%
  Population Tubulin-Different-Phenotype (%): 12%
  Total Cell Count: 938
[10]
  Population Apoptotic (%): 32%
  Population Fragmented Nuclei (%): 13%
  Population Healthy Nuclei (%): 81%
  Population Membrane Permeable-Phenotype (%): 0%
  Population Mitochondria Different-Phenotype (%): 24%
  Population Mitotic Cells (%): 67%
  Population Tubulin-Different-Phenotype (%): 15%
  Total Cell Count: 552
[11]
  Population Apoptotic (%): 29%
  Population Fragmented Nuclei (%): 15%
  Population Healthy Nuclei (%): 75%
  Population Hoechst High Intensity Objects (%): 5%
  Population Membrane Permeable-Phenotype (%): 0%
  Population Mitochondria Different-Phenotype (%): 34%
  Population Mitotic Cells (%): 70%
  Population Normal (%): 94%
  Population Pyknosed Nuclei (%): 8%
  Population Tubulin-Different-Phenotype (%): 17%
  Total Cell Count: 874
[12]
  Population Apoptotic (%): 41%
  Population Fragmented Nuclei (%): 9%
  Population Healthy Nuclei (%): 84%
  Population Hoechst High Intensity Objects (%): 4%
  Population Mitochondria Different-Phenotype (%): 42%
  Population Mitotic Cells (%): 58%
  Population Normal (%): 95%
  Population Pyknosed Nuclei (%): 6%
  Population Tubulin-Different-Phenotype (%): 19%
  Total Cell Count: 570

## Cc1cc(-c2ccc3c(c2)CC[C@H]3N2CC3(CCN(C(=O)Cc4cn5cc(C)sc5n4)CC3)C2)ncn1 [PF-5190457]
[1]
  Population Apoptotic (%): 36%
  Population Fragmented Nuclei (%): 5%
  Population Healthy Nuclei (%): 83%
  Population Hoechst High Intensity Objects (%): 5%
  Population Membrane Permeable-Phenotype (%): 0%
  Population Mitochondria Different-Phenotype (%): 40%
  Population Mitotic Cells (%): 63%
  Population Normal (%): 94%
  Population Pyknosed Nuclei (%): 11%
  Population Tubulin-Different-Phenotype (%): 25%
  Total Cell Count: 418
[2]
  Population Apoptotic (%): 47%
  Population Fragmented Nuclei (%): 8%
  Population Healthy Nuclei (%): 72%
  Population Hoechst High Intensity Objects (%): 10%
  Population Mitochondria Different-Phenotype (%): 53%
  Population Mitotic Cells (%): 52%
  Population Normal (%): 89%
  Population Pyknosed Nuclei (%): 19%
  Population Tubulin-Different-Phenotype (%): 22%
  Total Cell Count: 258
[3]
  Population Apoptotic (%): 40%
  Population Fragmented Nuclei (%): 9%
  Population Healthy Nuclei (%): 75%
  Population Hoechst High Intensity Objects (%): 11%
  Population Membrane Permeable-Phenotype (%): 0%
  Population Mitochondria Different-Phenotype (%): 53%
  Population Mitotic Cells (%): 60%
  Population Normal (%): 88%
  Population Pyknosed Nuclei (%): 14%
  Population Tubulin-Different-Phenotype (%): 37%
  Total Cell Count: 455
[4]
  Population Apoptotic (%): 54%
  Population Fragmented Nuclei (%): 3%
  Population Healthy Nuclei (%): 80%
  Population Hoechst High Intensity Objects (%): 8%
  Population Mitochondria Different-Phenotype (%): 70%
  Population Mitotic Cells (%): 45%
  Population Normal (%): 91%
  Population Pyknosed Nuclei (%): 16%
  Population Tubulin-Different-Phenotype (%): 40%
  Total Cell Count: 322
[5]
  Population Apoptotic (%): 21%
  Population Fragmented Nuclei (%): 8%
  Population Healthy Nuclei (%): 77%
  Population Hoechst High Intensity Objects (%): 2%
  Population Membrane Permeable-Phenotype (%): 0%
  Population Mitochondria Different-Phenotype (%): 24%
  Population Mitotic Cells (%): 78%
  Population Normal (%): 97%
  Population Pyknosed Nuclei (%): 13%
  Population Tubulin-Different-Phenotype (%): 16%
  Total Cell Count: 549
[6]
  Population Apoptotic (%): 45%
  Population Fragmented Nuclei (%): 11%
  Population Healthy Nuclei (%): 78%
  Population Hoechst High Intensity Objects (%): 7%
  Population Membrane Permeable-Phenotype (%): 1%
  Population Mitochondria Different-Phenotype (%): 35%
  Population Mitotic Cells (%): 54%
  Population Normal (%): 92%
  Population Pyknosed Nuclei (%): 9%
  Population Tubulin-Different-Phenotype (%): 11%
  Total Cell Count: 352
[7]
  Population Apoptotic (%): 25%
  Population Fragmented Nuclei (%): 10%
  Population Healthy Nuclei (%): 75%
  Population Hoechst High Intensity Objects (%): 5%
  Population Membrane Permeable-Phenotype (%): 1%
  Population Mitochondria Different-Phenotype (%): 28%
  Population Mitotic Cells (%): 74%
  Population Normal (%): 94%
  Population Pyknosed Nuclei (%): 14%
  Population Tubulin-Different-Phenotype (%): 30%
  Total Cell Count: 638
[8]
  Population Apoptotic (%): 36%
  Population Fragmented Nuclei (%): 5%
  Population Healthy Nuclei (%): 81%
  Population Hoechst High Intensity Objects (%): 6%
  Population Membrane Permeable-Phenotype (%): 0%
  Population Mitochondria Different-Phenotype (%): 51%
  Population Mitotic Cells (%): 63%
  Population Normal (%): 93%
  Population Pyknosed Nuclei (%): 13%
  Population Tubulin-Different-Phenotype (%): 23%
  Total Cell Count: 425
[9]
  Population Apoptotic (%): 25%
  Population Fragmented Nuclei (%): 14%
  Population Healthy Nuclei (%): 79%
  Population Hoechst High Intensity Objects (%): 1%
  Population Membrane Permeable-Phenotype (%): 1%
  Population Mitochondria Different-Phenotype (%): 18%
  Population Mitotic Cells (%): 74%
  Population Normal (%): 98%
  Population Pyknosed Nuclei (%): 5%
  Population Tubulin-Different-Phenotype (%): 9%
  Total Cell Count: 873
[10]
  Population Apoptotic (%): 39%
  Population Fragmented Nuclei (%): 12%
  Population Healthy Nuclei (%): 80%
  Population Hoechst High Intensity Objects (%): 3%
  Population Mitochondria Different-Phenotype (%): 21%
  Population Mitotic Cells (%): 60%
  Population Normal (%): 96%
  Population Pyknosed Nuclei (%): 6%
  Population Tubulin-Different-Phenotype (%): 10%
  Total Cell Count: 531
[11]
  Population Apoptotic (%): 24%
  Population Fragmented Nuclei (%): 14%
  Population Healthy Nuclei (%): 77%
  Population Hoechst High Intensity Objects (%): 2%
  Population Membrane Permeable-Phenotype (%): 0%
  Population Mitochondria Different-Phenotype (%): 27%
  Population Mitotic Cells (%): 76%
  Population Normal (%): 97%
  Population Pyknosed Nuclei (%): 8%
  Population Tubulin-Different-Phenotype (%): 20%
  Total Cell Count: 927
[12]
  Population Apoptotic (%): 46%
  Population Fragmented Nuclei (%): 13%
  Population Healthy Nuclei (%): 78%
  Population Hoechst High Intensity Objects (%): 4%
  Population Mitochondria Different-Phenotype (%): 32%
  Population Mitotic Cells (%): 53%
  Population Normal (%): 95%
  Total Cell Count: 520
